Assay [1] is described as follows: Inhibition of bacterial ImiS expressed in Escherichia coli BL21 (DE3) using imipenem as substrate preincubated for 3 hrs with enzyme followed by substrate addition by spectrometry analysis. Also on record: species or system Bacteria. The gist of the method: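 Purified ImiS preincubated 3 h with inhibitor (six concentrations, 0.01–20 μM; DMSO below 0.5%) in 30 mM Tris pH 7.0, 25 °C; imipenem 40 μM. Hydrolysis read at 300 nm, rates in triplicate. IC50 from linear fit of mean percent inhibition against inhibitor concentration.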

Assay [2] relates to Bacteria. The assay can be described thus: Inhibition of bacterial ImiS expressed in Escherichia coli BL21 (DE3) at 20 uM using imipenem as substrate by spectrometry analysis relative to control. The procedure, abridged:
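Purified ImiS with imipenem (40 μM) in 30 mM Tris pH 7.0; inhibitor at 20 μM, DMSO below 0.5%. Hydrolysis followed at 300 nm by UV-vis; initial rates in triplicate, averaged. Percent inhibition = activity without inhibitor (100%) minus residual activity.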

For assay [3], the system named is Bacteria. Nature of the assay: Inhibition of bacterial L1 expressed in Escherichia coli BL21 (DE3) at 20 uM using cefazolin as substrate by spectrometry analysis relative to control. The procedure, abridged: (§1)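 Purified L1 or NDM-1; cefazolin (40 μM) substrate, hydrolysis monitored at 262 nm by UV-vis. Inhibitor at 20 μM. Initial rates with and without inhibitor measured in triplicate and averaged; percent inhibition = uninhibited activity (100%) minus residual activity.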

In assay [4] the test system is Bacteria. The assay can be described thus: Inhibition of bacterial NDM-1 expressed in Escherichia coli BL21 (DE3) at 20 uM using cefazolin as substrate by spectrometry analysis relative to control. The procedure, abridged: as §1
The test system of assay [5] is Bacteria. Nature of the assay: Inhibition of beta-lactamase ImiS (unknown origin) in expressed Escherichia coli BL21 (DE3) assessed as potentiation of imipenem induced antibacterial activity by measuring imipenem MIC at 64 ug/ml incubated for 16 hrs by CLSI broth microdilution method (reference value: 16 ug/ml). The settings on record: dose 64.0 µg/ml. The gist of the method:
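E. coli BL21 (DE3) carrying pET26b-ImiS grown in MH broth to OD600 0.5, diluted to 1 × 10^5 CFU mL–1. CLSI broth dilution; imipenem serially diluted, inhibitor at 64 μg mL–1 stock.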

In assay [6] the test system is Bacteria. Nature of the assay: Inhibition of beta-lactamase ImiS (unknown origin) expressed in Escherichia coli BL21 (DE3) assessed as potentiation of meropenem induced antibacterial activity by measuring meropenem MIC at 64 ug/ml incubated for 16 hrs by CLSI broth microdilution method (reference value: 64 ug/ml). The settings on record: dose 64.0 µg/ml.

With `NS(=O)(=O)c1ccc(NC(=O)c2cccc(Br)c2)cc1`, the half-inhibitory concentration (IC50) in assay [1] amounted to 2.7 µM. Moreover, the figures for the inhibition in the assay with Bacteria [2], with Bacteria [3] and in the assay on Bacteria [4] were > 70%, < 20% and < 20%, respectively. The results for the MIC in the assay on Bacteria [5] and with Bacteria [6] were 8 µg/mL and 32 µg/mL, respectively.
`NS(=O)(=O)c1ccc(NC(=O)CCc2ccccc2)cc1` displayed an IC50 in assay [1] of 3.5 µM. Further, the inhibition in the assay with Bacteria [2] is > 70%; with Bacteria [3], < 20%; with Bacteria [4], < 20%. For the same molecule, the MIC turned out to be 8 µg/mL in the assay with Bacteria [5] and 32 µg/mL with Bacteria [6].
In assay [1], `NS(=O)(=O)c1ccccc1NC(=O)c1ccc(Cl)cc1` came in with a 50% inhibitory concentration (IC50) of 5.4 µM. In addition, the inhibition is > 70% in the assay with Bacteria [2], < 20% with Bacteria [3] and < 20% with Bacteria [4]. Also, the values for the MIC in the assay with Bacteria [5] and in the assay with Bacteria [6] were 8 µg/mL and 32 µg/mL, respectively.
As to `NS(=O)(=O)c1ccc(NC(=O)CC(c2ccccc2)c2ccccc2)cc1`, in assay [1], the IC50 was 4.1 µM. The inhibition with Bacteria [2] was > 70%; with Bacteria [3] it was < 20%; in the assay with Bacteria [4], < 20%. Besides, the MIC in the assay on Bacteria [5] was 8 µg/mL; with Bacteria [6] it was 32 µg/mL.
The molecule `CCN(CC)c1ccc2c(-c3ccccc3C(=O)Oc3ccc(S(N)(=O)=O)cc3)c3ccc(=[N+](CC)CC)cc-3oc2c1` had a half-maximal inhibitory concentration (IC50) in assay [1] of 6.8 µM. Besides, the MIC in the assay with Bacteria [5] came out at 8 µg/mL; in the assay with Bacteria [6], 32 µg/mL.
Consider `NS(=O)(=O)c1cccc(NC(=O)c2cccc([N+](=O)[O-])c2)c1`, for which, in assay [1], half-maximal inhibition (IC50) was put at 0.86 µM. The values for the inhibition with Bacteria [2], in the assay on Bacteria [3] and with Bacteria [4] were > 70%, < 20% and < 20%, respectively. Further, the figures for the MIC in the assay on Bacteria [5] and with Bacteria [6] were 4 µg/mL and 16 µg/mL, respectively.
Turning to `NS(=O)(=O)c1cccc(NC(=O)c2ccc(C(F)(F)F)cc2)c1`, inhibition in assay [1] was half-maximal at 0.31 µM (IC50). Also, the results for the inhibition in the assay on Bacteria [2], in the assay on Bacteria [3] and in the assay with Bacteria [4] were > 70%, < 20% and < 20%, respectively. Further, the MIC in the assay on Bacteria [5] was 4 µg/mL; with Bacteria [6] it was 16 µg/mL.
Molecule `NS(=O)(=O)c1ccc(NC(=O)c2ccccc2)cc1` yielded an IC50 in assay [1] of 7.5 µM. For the same molecule, the results for the inhibition in the assay on Bacteria [2], in the assay with Bacteria [3] and with Bacteria [4] were > 70%, < 20% and < 20%, respectively. For the same molecule, the figures for the MIC in the assay on Bacteria [5] and in the assay with Bacteria [6] were 8 µg/mL and 32 µg/mL, respectively.
In assay [1], `CC(C)(C)c1ccc(C(=O)Nc2cccc(S(N)(=O)=O)c2)cc1` came in with a 50% inhibitory concentration (IC50) of 0.23 µM. Further, the inhibition in the assay on Bacteria [2] was > 70%; in the assay on Bacteria [3], < 20%; in the assay with Bacteria [4] it was < 20%. Further, the MIC with Bacteria [5] came to 4 µg/mL; with Bacteria [6] it was 16 µg/mL.
As for `NS(=O)(=O)c1ccc(NC(=O)c2ccc(C(F)(F)F)cc2)cc1`, it took 9.3 µM to reach half-maximal inhibition in assay [1] (IC50). Further, the inhibition with Bacteria [2] is > 70%; in the assay with Bacteria [3], < 20%; with Bacteria [4], < 20%. Also, the MIC in the assay with Bacteria [5] is 8 µg/mL; with Bacteria [6], 32 µg/mL.
`CC(C)(C)c1ccc(C(=O)Nc2ccc(S(N)(=O)=O)cc2)cc1` showed an IC50 in assay [1] of 3.3 µM. In addition, the inhibition in the assay with Bacteria [2] was > 70%; in the assay with Bacteria [3], < 20%; with Bacteria [4], < 20%. Moreover, the MIC in the assay with Bacteria [5] came out at 8 µg/mL; in the assay with Bacteria [6], 32 µg/mL.
In assay [1], `NS(=O)(=O)c1cccc(NC(=O)CCc2ccccc2)c1` displayed a half-inhibitory concentration (IC50) of 0.16 µM. Also, the inhibition in the assay with Bacteria [2] is > 70%; with Bacteria [3] it was < 20%; with Bacteria [4], < 20%. The MIC was determined as 4 µg/mL in the assay with Bacteria [5] and 16 µg/mL in the assay on Bacteria [6].
As to `NS(=O)(=O)c1cccc(NC(=O)c2ccccc2)c1`, half-maximal inhibition in assay [1] (IC50) required 0.15 µM. Moreover, the inhibition with Bacteria [2] is > 70%; in the assay on Bacteria [3] it was < 20%; in the assay with Bacteria [4] it was < 20%. Moreover, the MIC in the assay with Bacteria [5] was found to be 4 µg/mL; in the assay on Bacteria [6], 16 µg/mL.
In the case of `NS(=O)(=O)c1ccc(NC(=O)c2ccc(O)cc2)cc1`, in assay [1], the 50% inhibitory concentration (IC50) came out at 5.6 µM. Besides, the inhibition in the assay with Bacteria [2] is > 70%; with Bacteria [3] it was < 20%; in the assay on Bacteria [4] it was < 20%. Further, the MIC was 8 µg/mL in the assay on Bacteria [5] and 32 µg/mL in the assay with Bacteria [6].

Values taken from ChEMBL document CHEMBL4673174, “meta-Substituted benzenesulfonamide: a potent scaffold for the development of metallo-beta-lactamase ImiS inhibitors” (RSC Med Chem, 2020).
